# High-throughput results: PubChem, Broad Institute
# SIRT5 inh = SIRT5 desuccinylase inhibitors, primary screen, biochemical, fluorescence imaging, single point, set 5 | NAD-dependent protein deacylase sirtuin-5, mitochondrial (Homo sapiens), Q9NXA8 | Purified SirT5, succinyl-peptide AMC, trypsin-coupled fluorescence | inhibition, % at 15 µM | 330,000 tested, 1.1% active | AID 652115, 2013; in the data active = inhibition above about 15%
# FGF22 binding-1 = binders of human FGF22 protein, primary screen, FGF22 synaptogenesis inhibitor project, biophysical, thermal shift, single point; recombinant FGF22 thermal shift, SYPRO orange fluorescence; percent of sucrose octasulfate shift, DMSO zero; activity (Tm shift, normalised), % at 9.99 µM; 340,000 tested, 1.5% active; Fibroblast growth factor 22 (Homo sapiens), Q9HCT0;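 active = mean Tm shift, scaled 0 neutral to 100 positive control, at about 1.3% or above, every replicate too, limit read from the data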
# rRNA inh HTS = reduced GFP signal of wild-type E. coli, primary screen, bacterial rRNA inhibitor project, GFP/RFP fluorescence, OD600, single point; 350,000 tested, 1.6% active; AID 720706, 2013; GFP signal change (wild-type ribosome), % (test concentration not listed); E. coli WT GFP vs humanized-ribosome RFP mutants, 24 h; hits give low values; DMSO median 0, no signal -100;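 active = significant combined selectivity score with lowered wild-type GFP, culture density cut under 30%, mutant RFP and density less affected; inactive = any of these conditions unmet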
# FN deposit inh = inhibitors of fibronectin matrix deposition, primary screen, AH1F cells, Alexa488-fibronectin fluorescence, plate reader; 350,000 tested, 0.086% active; AH1F fibroblasts, overnight; inhibition, % at 12.6 µM;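 active = mean inhibition across replicates of 30% or more, regardless of how many single replicates reach that level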;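 also: positive control wells lacked labelled fibronectin entirely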
#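 Test system: AH1F fibroblast monolayer depositing Alexa488-labelled fibronectin into matrix. Input: 10000 cells per well. Technique: fluorescence, ex 485 nm, em 525 nm. Buffer or medium: DMEM plus 2% serum, read in PBS. Timing: 1 h cell adhesion before compound, then overnight fibronectin incubation. Compound: single dose, pinned. Read-out basis: inhibition from reduced deposited-fibronectin fluorescence.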
# Statin myotox sup = suppressors of statin myotoxicity in C2C12 myotubes, primary screen, cell-based, single point, plate reader. C2C12 myotubes + simvastatin, ATP luminescence, 48 h; scaled: DMSO 0, geranylgeraniol control 100. rescue of ATP level, % at 7.49 µM. 330,000 tested, 0.78% active;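 active = mean ATP rescue above about 67%, or every replicate alone reaching that limit, limit read from the data, passing the limit was not always enough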;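 also: myotubes were challenged with 10 µM simvastatin during compound exposure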
# E-sel inducer = E-selectin induction in HUVECs, primary screen, imaging, HUVEC, immunofluorescence imaging, single point; P16581; normalized: neutral wells 0, TNF-alpha wells 100; activation, % at 7.58 µM; 260,000 tested, 0.37% active;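 active = mean E-selectin-positive cell signal at least 10% of the positive control, reached in at least 60% of replicates, without over 20% cell loss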
# Target sequence (P16581 whole entry, looked up): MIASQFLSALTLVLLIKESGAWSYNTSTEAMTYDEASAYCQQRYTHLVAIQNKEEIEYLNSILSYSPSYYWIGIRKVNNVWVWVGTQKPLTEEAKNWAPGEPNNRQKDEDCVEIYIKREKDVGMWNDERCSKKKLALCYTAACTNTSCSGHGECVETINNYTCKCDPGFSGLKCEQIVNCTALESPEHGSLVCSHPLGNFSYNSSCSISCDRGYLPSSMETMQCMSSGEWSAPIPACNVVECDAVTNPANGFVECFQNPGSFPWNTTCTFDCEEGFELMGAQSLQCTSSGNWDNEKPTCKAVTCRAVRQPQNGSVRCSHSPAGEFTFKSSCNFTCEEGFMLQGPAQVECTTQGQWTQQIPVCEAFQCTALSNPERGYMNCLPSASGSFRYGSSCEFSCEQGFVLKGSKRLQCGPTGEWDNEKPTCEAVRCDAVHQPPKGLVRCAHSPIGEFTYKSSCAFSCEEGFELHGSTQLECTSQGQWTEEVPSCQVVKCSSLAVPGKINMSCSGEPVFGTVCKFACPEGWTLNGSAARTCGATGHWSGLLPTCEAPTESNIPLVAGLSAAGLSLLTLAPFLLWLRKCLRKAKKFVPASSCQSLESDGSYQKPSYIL
#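 System: HUVEC, human umbilical vein endothelial cells; quantity: 3,000 cells/well; buffer or medium: EGM-2 medium, gelatin-coated wells; dosing: single-point compound dose; detection: immunofluorescence imaging; evaluation: % PE-positive cells; benchmarks: TNF-alpha, DMSO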
# FGF22 binding-2 = binders of human FGF22 protein, dose response, FGF22 synaptogenesis inhibitor project, biophysical, thermal shift, cherry-pick retest | shares compounds with FGF22 binding-1 | recombinant FGF22 thermal shift, SYPRO orange fluorescence | thermal shift activity, °C (ΔTm) at 38 µM | 1,000 tested, 2% active;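 active = fitted rise in melting shift crosses a set limit at or below the top valid dose tested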
# TSA no protein = compound-only thermal shift signal without protein, dose response, artefact control for FGF22 binder project, biochemical, cherry-picked samples, RT-PCR instrument | shares compounds with FGF22 binding-1 | compound-only SYPRO orange thermal shift counter-screen, no protein | AC50, µM (highest dose often 38 µM) | 1,000 tested, 2% active;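 active = rising signal whose fitted curve reaches the 0.54 level within the top valid dose, showing a melting point, actives reach about 13 µM in these data; inactive = the rest, including activity in the opposite direction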; also: value is where the raw curve crosses a fixed level and not half-maximal
# The depositor's hits bear a star; i = inactive; . = not tested or not shown; [ ] = dose if it differs, or a comment. Shown are actives, neighbours in structure and some others; about 4% of the full set was active somewhere.
SMILES,SIRT5 inh,FGF22 binding-1,rRNA inh HTS,FN deposit inh,Statin myotox sup,E-sel inducer,FGF22 binding-2,TSA no protein
O=C(c1cccnc1)N1CC[C@@H]2[C@@H](CO)Nc3ccc(C#Cc4cccnc4)cc3[C@@H]21,8.9,.,2.3,-6.5,.,0.1,.,.
O=C(COc1ccc(S(=O)(=O)Nc2ccccc2)cc1)NCc1ccncc1,-1.7,14.3*,3.5,2.4,.,.,0.208,i
Cc1noc(C)c1NC(=O)Nc1ccc2c(c1)C(=O)N([C@@H](C)CO)C[C@H](C)[C@@H](CN(C)S(=O)(=O)c1cn(C)cn1)OCCCC[C@H](C)O2,-1.2,0.3,1.4,.,.,0.1,.,.
C[C@H]1CN([C@@H](C)CO)C(=O)c2cc(C3=CCCC3)cnc2O[C@H]1CN(C)C(=O)CN(C)C,3.9,1.4*,0.2,-21.8,10.8,0.4,0.001,i
CO[C@H](CN(C)S(=O)(=O)c1cccc(Cl)c1)[C@H](C)CN([C@@H](C)CO)S(=O)(=O)c1cccc(Cl)c1,0.0,1.8*,-2.6,4.0,-2.3,0.1,0.12[42 µM],i
CN(C)c1ccc(C#Cc2ccc3cc(CCO)oc(=O)c3c2)cc1,.,.,.,.,1.8,.,.,.
CN(c1ccccc1C(=O)N1CCN(c2ccccc2)CC1)S(C)(=O)=O,.,.,.,7.4,3.4,.,.,.
O=C(C[C@H]1C[C@@H]2c3cc(NC(=O)Nc4ccc(C(F)(F)F)cc4)ccc3O[C@@H]2[C@H](CO)O1)NCCc1ccccc1,5.3,0.3,-0.2,-94.1,-116.2,5.7,.,.
COc1ccccc1NC(=O)C[C@H]1CC[C@H]2[C@@H](COc3ccc(NC(C)=O)cc3C(=O)N2C)O1,-2.8,-0.1,-1.8,-22.5,.,0.1,.,.
C[C@H]1CN([C@@H](C)CO)C(=O)Cc2cc(NS(=O)(=O)c3ccc(F)cc3)ccc2O[C@H]1CN(C)CC1CCCCC1,16.6*,11.8*,12.7,.,4.6,-0.3,0.124,i
O=C(NCC[C@@H]1CC[C@H](NC(=O)c2cnccn2)[C@H](CO)O1)Nc1ccc(F)cc1,12.3,9.1*,-0.2,-5.0,4.5,0.2,0.186[42 µM],i
COc1ccc2c3c([nH]c2c1)[C@H](CO)N(C(C)=O)CC31CN(C(=O)c2ccc3c(c2)OCO3)C1,-1.5,26.1*,2.3,.,.,0.1,0.056,i
CO[C@@H]1CN(C)C(=O)c2cc(NC(=O)C3CC3)ccc2OC[C@@H](C)N(C)C[C@@H]1C,-3.2,-0.1,2.5,-3.5,-3.4,0.0,.,.
O=S(=O)(c1cccs1)N1CCCCN2[C@@H](CO)[C@H](c3ccc(C4=CCCC4)cc3)[C@@H]2C1,0.8,-0.3,-56.3,.,-21.4,-0.5,.,.
C[C@@H]1CN([C@H](C)CO)C(=O)c2cc(N(C)C)ccc2O[C@@H]1CN(C)CC1CCCCC1,-5.7,1.4*,0.8,-2.4,15.5,-0.2,0.27[42 µM],i
C[C@@H]1CN([C@H](C)CO)C(=O)c2cc(C#Cc3ccc(F)cc3)cnc2O[C@@H]1CN(C)C,-2.3,-0.3,-0.3,.,-3.6,.,.,.
